According to ChEMBL document CHEMBL3525963, “Tissue distribution and elimination of [14C]apixaban in rats” (Drug Metab Dispos, 2011):

Columns and labels:
Conditions in all cases: in vivo
Pancreas [1] = test: Biodistribution in male Sprague-Dawley rat pancreas at 5 mg/kg, po administered as single dose measured after 72 hrs; assay type: ADME, organism-based; design: dose 5 mg/kg, dosed compound name [14C]-apixaban, route oral
How it was run: (§1)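 Fasted male SD rats (225-252 g) each received one oral gavage dose of [14C]apixaban, 5 mg/kg (100 μCi/kg), in 0.5% Tween 80/Labrafil vehicle. One rat was killed per time point, from 0.5 to 168 h. Frozen carcasses were cut into 40 µm sagittal whole-body sections and read by QWBA phosphor imaging against [14C]glucose calibrants. Results are in µg apixaban eq/g; BLQ <0.037 µg eq/g.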

Rattus norvegicus [2] = test: Biodistribution in male Sprague-Dawley rat pituitary gland at 5 mg/kg, po administered as single dose measured after 72 hrs; assay type: ADME, organism-based; design: dose 5 mg/kg, dosed compound name [14C]-apixaban, route oral; how it was run: as §1
Adrenal gland [3] = test: Biodistribution in female Sprague-Dawley rat adrenal gland at 5 mg/kg, po administered as single dose measured after 72 hrs; assay type: ADME, organism-based; design: dose 5 mg/kg, dosed compound name [14C]-apixaban, route oral
How it was run: (§2)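 Quantitative whole-body autoradiography was run after a single 5 mg/kg (100 μCi/kg) oral gavage to fasted female or pregnant SD rats, one rat per time point. Carcasses were frozen in hexane/dry ice, and 40 µm sagittal sections were dried at −20°C for at least 48 h. Sections were exposed to a phosphor plate alongside [14C]glucose standards (0.001–6.5 µCi/g). Results are µg eq/g, with LLOQ 0.037 µg eq/g.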

Liver = test: Biodistribution in female Sprague-Dawley rat liver at 5 mg/kg, po administered as single dose measured after 24 hrs; assay type: ADME, organism-based; design: dose 5 mg/kg, dosed compound name [14C]-apixaban, route oral
How it was run: (§3)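 [¹⁴C]Apixaban given by oral gavage at 5 mg/kg (100 μCi/kg) in 0.5% Tween 80 in Labrafil (1.0 mg/mL dosing solution) to rats fasted overnight through 4 h post-dose. One rat per time point; carcass frozen in hexane/dry ice. Quantitative whole-body autoradiography used 40 µm sagittal sections and a phosphor imaging plate calibrated with [¹⁴C]glucose standards (0.001–6.5 μCi/g). Read-out in µg eq apixaban/g; LLOQ 0.037 μg eq/g.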

Rattus norvegicus [4] = test: Biodistribution in female Sprague-Dawley rat salivary gland at 5 mg/kg, po administered as single dose measured after 8 hrs; assay type: ADME, organism-based; design: dose 5 mg/kg, dosed compound name [14C]-apixaban, route oral
How it was run: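 [14C]apixaban (20 μCi/mL in dosing solution) in 0.5% Tween 80 in Labrafil given by oral gavage to fasted female rats, 206-213 g, at 100 μCi/kg. One rat per time point was euthanized and snap-frozen. Sagittal 40 µm whole-body sections were read by QWBA phosphor imaging against [14C]glucose standards. Results are in µg eq apixaban/g, with LLOQ 0.037 μg eq/g.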

Lung [5] = test: Biodistribution in female Sprague-Dawley rat lung at 5 mg/kg, po administered as single dose measured after 8 hrs; assay type: ADME, organism-based; design: dose 5 mg/kg, dosed compound name [14C]-apixaban, route oral; how it was run: as §3
Muscle tissue [6] = test: Biodistribution in female Sprague-Dawley rat muscle at 5 mg/kg, po administered as single dose measured after 0.5 hrs; assay type: ADME, organism-based; design: dose 5 mg/kg, dosed compound name [14C]-apixaban, route oral; how it was run: as §3
Rattus norvegicus [7] = test: Biodistribution in male Sprague-Dawley rat kidney cortex at 5 mg/kg, po administered as single dose measured after 72 hrs; assay type: ADME, organism-based; design: dose 5 mg/kg, dosed compound name [14C]-apixaban, route oral; how it was run: as §1
Brain = test: Biodistribution in male Sprague-Dawley rat brain at 5 mg/kg, po administered as single dose measured after 1 hr; assay type: ADME, organism-based; design: dose 5 mg/kg, dosed compound name [14C]-apixaban, route oral
Muscle tissue [8] = test: Biodistribution in male Sprague-Dawley rat muscle at 5 mg/kg, po administered as single dose measured after 4 hrs; assay type: ADME, organism-based; design: dose 5 mg/kg, dosed compound name [14C]-apixaban, route oral
How it was run: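 [14C]apixaban (1.0 mg/mL, 20 μCi/mL) in 0.5% Tween 80 in Labrafil, given by oral gavage at 100 μCi/kg to male rats (225-252 g) fasted overnight through 4 h post-dose. One rat per time point. Carcasses frozen in hexane/dry ice and cut into 40 µm sagittal sections. QWBA read on phosphor plates against [14C]glucose standards, reported as µg eq/g. LLOQ 0.037 µg eq/g.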

Adrenal gland [9] = test: Biodistribution in male Sprague-Dawley rat adrenal gland at 5 mg/kg, po administered as single dose measured after 8 hrs; assay type: ADME, organism-based; design: dose 5 mg/kg, dosed compound name [14C]-apixaban, route oral; how it was run: as §3
Blood = test: Biodistribution in male Sprague-Dawley rat blood at 5 mg/kg, po administered as single dose measured after 8 hrs; assay type: ADME, organism-based; design: dose 5 mg/kg, dosed compound name [14C]-apixaban, route oral; how it was run: as §3
Rattus norvegicus [10] = test: Biodistribution in pregnant Sprague-Dawley rat salivary gland at 5 mg/kg, po administered as single dose measured after 8 hrs; assay type: ADME, organism-based; design: dose 5 mg/kg, dosed compound name [14C]-apixaban, route oral
Rattus norvegicus [11] = test: Biodistribution in pregnant Sprague-Dawley rat brown fat at 5 mg/kg, po administered as single dose measured after 24 hrs; assay type: ADME, organism-based, Brown adipose tissue; design: dose 5 mg/kg, dosed compound name [14C]-apixaban, route oral
How it was run: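 Fasted pregnant SD rats (n=6, 270-319 g) each received one oral gavage dose of [14C]apixaban, 5 mg/kg (100 μCi/kg), in 0.5% Tween 80/Labrafil. One rat was killed at each of 0.5, 1, 4, 8, 24 and 48 h. Carcasses were frozen in hexane/dry ice, cut into 40 µm sagittal sections, exposed to phosphor plates and quantified against [14C]glucose standards as µg eq/g. LLOQ was 0.037 µg eq/g.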

Pancreas [12] = test: Biodistribution in pregnant Sprague-Dawley rat pancreas at 5 mg/kg, po administered as single dose measured after 24 hrs; assay type: ADME, organism-based; design: dose 5 mg/kg, dosed compound name [14C]-apixaban, route oral
How it was run: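 Pregnant SD rats (270-319 g) were fasted overnight and given one oral gavage of 5 mg/kg (100 μCi/kg) in 0.5% Tween 80 in Labrafil. One rat was euthanized per time point (0.5, 1, 4, 8, 24, 48 h) and the carcass frozen. 40 µm sagittal sections were phosphor-imaged against [14C]glucose standards and results reported as µg eq/g; LLOQ 0.037 µg eq/g.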

Plasma = test: AUC (0 to infinity) in lactating Sprague-Dawley rat plasma at 5 mg/kg, po administered as single dose; assay type: ADME, organism-based; design: time infinity, dose 5 mg/kg, dosed compound name [14C]-apixaban, route oral
How it was run: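 Fasted lactating SD rats received 5 mg/kg [14C]apixaban orally (formulation 5.0 mg/mL, 20 μCi/mL). Oxytocin was injected subcutaneously 15 min before collection, and 1 mL milk was taken under anesthesia by milking machine. Sampling was predose and at 0.5–24 h, 3 rats per time point. Plasma was obtained at 1300g for 10 min. Duplicate 50–100 µL aliquots were counted by LSC for 10 min. AUC was calculated in WinNonlin.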

Harderian gland = test: Biodistribution in female Sprague-Dawley rat harderian gland at 5 mg/kg, po administered as single dose measured after 72 hrs; assay type: ADME, organism-based; design: dose 5 mg/kg, dosed compound name [14C]-apixaban, route oral; how it was run: as §2
Thymus = test: Biodistribution in female Sprague-Dawley rat thymus at 5 mg/kg, po administered as single dose measured after 1 hr; assay type: ADME, organism-based; design: dose 5 mg/kg, dosed compound name [14C]-apixaban, route oral; how it was run: as §3
Lung [13] = test: Biodistribution in female Sprague-Dawley rat lung at 5 mg/kg, po administered as single dose measured after 1 hr; assay type: ADME, organism-based; design: dose 5 mg/kg, dosed compound name [14C]-apixaban, route oral; how it was run: as §3
Rattus norvegicus [14] = test: Biodistribution in fetal blood of pregnant Sprague-Dawley rat at 5 mg/kg, po administered as single dose measured after 4 hrs; assay type: ADME, organism-based; design: dose 5 mg/kg, dosed compound name [14C]-apixaban, route oral
How it was run: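 Pregnant rats, 270-319 g and fasted overnight, received [14C]apixaban by oral gavage at 100 μCi/kg in 0.5% Tween 80/Labrafil. One dam per time point was euthanized and frozen in hexane/dry ice. Fetal tissue radioactivity was measured by QWBA on 40 µm sagittal sections calibrated with [14C]glucose standards. Values are in µg eq/g, with LLOQ 0.037 μg eq/g.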

Rattus norvegicus [15] = test: Biodistribution in pregnant Sprague-Dawley rat brown fat at 5 mg/kg, po administered as single dose measured after 0.5 hrs; assay type: ADME, organism-based, Brown adipose tissue; design: dose 5 mg/kg, dosed compound name [14C]-apixaban, route oral
Pancreas [16] = test: Biodistribution in pregnant Sprague-Dawley rat pancreas at 5 mg/kg, po administered as single dose measured after 1 hr; assay type: ADME, organism-based; design: dose 5 mg/kg, dosed compound name [14C]-apixaban, route oral
Rattus norvegicus [17] = test: Biodistribution in pregnant Sprague-Dawley rat brown fat at 5 mg/kg, po administered as single dose measured after 8 hrs; assay type: ADME, organism-based, Brown adipose tissue; design: dose 5 mg/kg, dosed compound name [14C]-apixaban, route oral

Radiolabel recovery (Pancreas [1]): Not detected assumed BLQ
Radiolabel recovery (Rattus norvegicus [2]): Not detected assumed BLQ
Radiolabel recovery (Adrenal gland [3]): Not detected assumed BLQ
Radiolabel recovery (Liver): < 0.037 ugequiv/g
Radiolabel recovery (Rattus norvegicus [4]): 0.13 ugequiv/g
Radiolabel recovery (Lung [5]): 0.2 ugequiv/g
Radiolabel recovery (Muscle tissue [6]): 0.23 ugequiv/g
Radiolabel recovery (Rattus norvegicus [7]): Not detected assumed BLQ
Radiolabel recovery (Brain): < 0.037 ugequiv/g
Radiolabel recovery (Muscle tissue [8]): 0.27 ugequiv/g
Radiolabel recovery (Adrenal gland [9]): 0.17 ugequiv/g
Radiolabel recovery (Blood): 0.08 ugequiv/g
Radiolabel recovery (Rattus norvegicus [10]): 0.08 ugequiv/g
Radiolabel recovery (Rattus norvegicus [11]): Not detected assumed BLQ
Radiolabel recovery (Pancreas [12]): Not detected assumed BLQ
AUC (Plasma): 3470 ngequiv.hr/g
Radiolabel recovery (Harderian gland): Not detected assumed BLQ
Radiolabel recovery (Thymus): 0.27 ugequiv/g
Radiolabel recovery (Lung [13]): 0.883 ugequiv/g
Radiolabel recovery (Rattus norvegicus [14]): 0.51 ugequiv/g
Radiolabel recovery (Rattus norvegicus [15]): 1.08 ugequiv/g
Radiolabel recovery (Pancreas [16]): 0.75 ugequiv/g
Radiolabel recovery (Rattus norvegicus [17]): 0.06 ugequiv/g
Compound: COc1ccc(-n2nc(C(N)=O)c3c2C(=O)N(c2ccc(N4CCCC[14C]4=O)cc2)CC3)cc1
